ChEMBL document CHEMBL1764976, “Small molecule inhibitors of retinoic acid 4-hydroxylase (CYP26): synthesis and biological evaluation of imidazole methyl 3-(4-(aryl-2-ylamino)phenyl)propanoates” (J Med Chem, 2011)
Activity calls are given as the source filed them. The calls are words filed in the database; no cut-off is given here.

Key:
Cytochrome P450 26A1 = biological target: T1, Cytochrome P450 26A1 (Homo sapiens, UniProt O43174); test: Inhibition of CYP26A1 in human MCF7 cell microsomes using [3H]ATRA after 1 hr by scintillation counting; set-up: species or system Microsome
T1 sequence (O43174 whole entry): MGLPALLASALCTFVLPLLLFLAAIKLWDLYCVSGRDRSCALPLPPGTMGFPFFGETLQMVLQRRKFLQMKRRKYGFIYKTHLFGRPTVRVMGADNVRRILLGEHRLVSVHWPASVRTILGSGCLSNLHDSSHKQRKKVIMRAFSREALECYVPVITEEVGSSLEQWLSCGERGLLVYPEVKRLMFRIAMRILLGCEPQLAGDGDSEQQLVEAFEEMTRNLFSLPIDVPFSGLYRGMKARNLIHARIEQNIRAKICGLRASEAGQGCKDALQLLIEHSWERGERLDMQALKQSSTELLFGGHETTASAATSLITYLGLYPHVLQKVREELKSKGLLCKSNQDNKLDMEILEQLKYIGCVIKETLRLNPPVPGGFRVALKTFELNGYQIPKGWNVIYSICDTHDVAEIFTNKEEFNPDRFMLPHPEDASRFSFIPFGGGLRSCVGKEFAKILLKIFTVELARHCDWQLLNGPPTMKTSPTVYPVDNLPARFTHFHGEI
Method in brief: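 Cell-free assay on MCF7 CYP26A1 microsomes with [11,12-3H]all-trans-retinoic acid as substrate. IC50 taken from the best fit of a four-point dose-response curve.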

CYP2C19 = CYP2C19 (Homo sapiens, UniProt P33261); test: Inhibition of CYP2C19 in human liver microsomes at 0.4 uM; type: ADME, Microsome
Sequence of CYP2C19 (P33261 whole entry): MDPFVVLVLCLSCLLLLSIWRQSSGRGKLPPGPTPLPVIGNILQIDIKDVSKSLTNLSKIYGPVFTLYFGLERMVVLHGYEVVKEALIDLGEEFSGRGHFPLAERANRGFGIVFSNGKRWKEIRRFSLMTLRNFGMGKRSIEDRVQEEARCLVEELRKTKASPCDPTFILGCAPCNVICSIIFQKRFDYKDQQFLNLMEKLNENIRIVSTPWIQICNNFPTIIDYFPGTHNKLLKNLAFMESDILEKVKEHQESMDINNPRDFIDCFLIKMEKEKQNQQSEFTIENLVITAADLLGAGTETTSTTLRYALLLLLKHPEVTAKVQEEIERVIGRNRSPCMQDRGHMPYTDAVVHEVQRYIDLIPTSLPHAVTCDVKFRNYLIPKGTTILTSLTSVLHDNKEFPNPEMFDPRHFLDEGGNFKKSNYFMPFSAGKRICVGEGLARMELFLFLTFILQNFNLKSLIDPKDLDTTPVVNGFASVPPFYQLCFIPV

CYP3A4 = CYP3A4 (Homo sapiens, UniProt P08684); test: Inhibition of CYP3A4 in human liver microsomes at 0.4 uM; type: ADME, Microsome
Sequence of CYP3A4 (P08684 whole entry): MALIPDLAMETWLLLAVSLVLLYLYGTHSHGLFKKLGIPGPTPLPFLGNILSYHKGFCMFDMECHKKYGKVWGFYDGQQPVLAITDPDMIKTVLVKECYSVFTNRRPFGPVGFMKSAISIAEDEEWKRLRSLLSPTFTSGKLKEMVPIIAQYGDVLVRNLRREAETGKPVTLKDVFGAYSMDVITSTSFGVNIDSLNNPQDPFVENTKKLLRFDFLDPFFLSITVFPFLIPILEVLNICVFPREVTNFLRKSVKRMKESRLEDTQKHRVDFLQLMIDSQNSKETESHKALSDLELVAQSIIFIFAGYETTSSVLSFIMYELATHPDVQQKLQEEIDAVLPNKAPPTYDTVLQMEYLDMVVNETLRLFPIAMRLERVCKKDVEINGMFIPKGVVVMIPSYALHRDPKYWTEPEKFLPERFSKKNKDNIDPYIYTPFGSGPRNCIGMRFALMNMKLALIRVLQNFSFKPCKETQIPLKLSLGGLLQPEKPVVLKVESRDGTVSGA

CYP2C9 = CYP2C9 (Homo sapiens, UniProt P11712); test: Inhibition of CYP2C9 in human liver microsomes at 0.4 uM; type: ADME, Microsome
Sequence of CYP2C9 (P11712 whole entry): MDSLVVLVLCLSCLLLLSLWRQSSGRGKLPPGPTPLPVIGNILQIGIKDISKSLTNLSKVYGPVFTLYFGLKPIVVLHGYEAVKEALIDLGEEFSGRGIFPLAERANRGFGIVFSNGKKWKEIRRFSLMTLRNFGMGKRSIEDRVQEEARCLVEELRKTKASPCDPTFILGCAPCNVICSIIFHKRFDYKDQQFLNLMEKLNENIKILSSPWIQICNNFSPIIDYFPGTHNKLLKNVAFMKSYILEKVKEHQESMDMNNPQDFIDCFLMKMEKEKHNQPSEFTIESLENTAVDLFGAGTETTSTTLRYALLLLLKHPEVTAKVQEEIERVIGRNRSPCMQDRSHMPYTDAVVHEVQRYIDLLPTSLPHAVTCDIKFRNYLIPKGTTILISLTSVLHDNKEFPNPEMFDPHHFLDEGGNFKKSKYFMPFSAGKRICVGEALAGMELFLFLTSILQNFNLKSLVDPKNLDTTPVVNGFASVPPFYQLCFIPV

SH-SY5Y [1] = test: Induction of CYP26A1 mRNA expression in human SH-SY5Y cells at 1 uM after 72 hrs by RT-PCR analysis in presence of 0.1 uM of all-trans retinoic acid; type: functional
Method in brief: (§1)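 SH-SY5Y cells exposed 72 h to test agent at 1 μM alone or with 0.1 μM ATRA. Total RNA extracted, reverse transcribed, and quantified by real-time PCR with TaqMan probes for CYP26A1 and β-actin. CYP26A1 was normalized to β-actin and reported as fold increase over cells given ATRA alone.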

CYP1A2 = biological target: T2, CYP1A2 (Homo sapiens, UniProt P05177); test: Inhibition of CYP1A2 in human liver microsomes at 0.4 uM; type: ADME, Microsome
T2 sequence (P05177 whole entry): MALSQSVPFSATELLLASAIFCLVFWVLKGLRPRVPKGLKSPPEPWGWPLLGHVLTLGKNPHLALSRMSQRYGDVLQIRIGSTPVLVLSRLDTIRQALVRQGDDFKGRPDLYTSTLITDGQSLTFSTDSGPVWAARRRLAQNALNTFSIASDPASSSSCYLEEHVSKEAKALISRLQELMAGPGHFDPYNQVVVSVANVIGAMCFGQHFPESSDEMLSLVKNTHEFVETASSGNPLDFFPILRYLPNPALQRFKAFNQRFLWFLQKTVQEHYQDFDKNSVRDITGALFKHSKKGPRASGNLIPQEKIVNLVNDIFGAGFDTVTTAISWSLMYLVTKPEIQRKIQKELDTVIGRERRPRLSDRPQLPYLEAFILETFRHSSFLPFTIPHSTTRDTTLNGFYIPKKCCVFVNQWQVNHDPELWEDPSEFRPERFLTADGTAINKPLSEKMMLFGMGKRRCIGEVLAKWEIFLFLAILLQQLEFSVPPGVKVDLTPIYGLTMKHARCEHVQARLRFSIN

CYP2D6 = CYP2D6 (Homo sapiens, UniProt P10635); test: Inhibition of CYP2D6 in human liver microsomes at 0.4 uM; type: ADME, Microsome
Sequence of CYP2D6 (P10635 whole entry): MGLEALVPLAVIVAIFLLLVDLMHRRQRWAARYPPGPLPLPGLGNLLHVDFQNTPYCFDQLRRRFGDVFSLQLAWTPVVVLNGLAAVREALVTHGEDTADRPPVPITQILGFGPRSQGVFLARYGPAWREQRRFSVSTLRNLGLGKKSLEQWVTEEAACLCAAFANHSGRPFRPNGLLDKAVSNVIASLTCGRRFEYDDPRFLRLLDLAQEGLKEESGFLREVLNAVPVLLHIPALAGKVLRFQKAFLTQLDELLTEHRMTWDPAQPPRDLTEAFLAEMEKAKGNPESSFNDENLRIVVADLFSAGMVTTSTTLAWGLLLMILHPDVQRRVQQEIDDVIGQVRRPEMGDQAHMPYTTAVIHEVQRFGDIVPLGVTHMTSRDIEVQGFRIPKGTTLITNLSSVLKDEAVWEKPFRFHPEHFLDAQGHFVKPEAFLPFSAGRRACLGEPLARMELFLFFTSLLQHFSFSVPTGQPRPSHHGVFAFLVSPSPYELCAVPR

Cytochrome P450 1A2 = biological target: T3, Cytochrome P450 1A2 (Homo sapiens, UniProt P05177); test: Inhibition of CYP1A2 in human liver microsomes; type: ADME, Microsome
T3 sequence (P05177 whole entry): T2 sequence (P05177 whole entry)

Salmonella typhimurium [2] = test: Mutagenic activity in Salmonella Typhimurium TA98 by Ames test in presence of S9 mixture; type: toxicity, organism-based; conditions: salmonella enterica subsp. enterica serovar typhimurium
Method in brief: (§2)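 Ames screen with Salmonella typhimurium strains TA98 and TA100, run with and without S-9 mix.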

[3] = Half life in human liver microsomes; type: ADME, Microsome
Cytochrome P450 2C9 = Cytochrome P450 2C9 (Homo sapiens, UniProt P11712); test: Inhibition of CYP2C9 in human liver microsomes; type: ADME, Microsome
Sequence of Cytochrome P450 2C9 (P11712 whole entry): as the sequence (P11712 whole entry) above

Cytochrome P450 2D6 = Cytochrome P450 2D6 (Homo sapiens, UniProt P10635); test: Inhibition of CYP2D6 in human liver microsomes; type: ADME, Microsome
Sequence of Cytochrome P450 2D6 (P10635 whole entry): as the sequence (P10635 whole entry) above

Salmonella typhimurium [4] = test: Mutagenic activity in Salmonella Typhimurium TA100 by Ames test in presence of S9 mixture; type: toxicity, organism-based; conditions: salmonella enterica subsp. enterica serovar typhimurium; method in brief: as §2
SH-SY5Y [5] = test: Induction of CYP26A1 mRNA expression in human SH-SY5Y cells at 1 uM after 72 hrs by RT-PCR analysis; type: functional, cell-based; method in brief: as §1

Compound COC(=O)C(C)(C)C(c1ccc(Nc2ccc3cc(OC)ccc3c2)cc1)n1ccnc1 (stereo not drawn) has an IC50 (Cytochrome P450 26A1) of 0.008 µM.
Work on COC(=O)C(C)(C)C(c1ccc(Nc2nc3ccccc3o2)cc1)n1ccnc1 (stereo not drawn) yielded an inhibition at 0.4 µM (CYP2C19) of 13%, an inhibition at 0.4 µM (CYP3A4) of 84% and an IC50 (Cytochrome P450 26A1) of 0.01 µM. The inhibition at 0.4 µM (CYP2C9) was 45%, the Activity (SH-SY5Y [1]) was “Active” and the inhibition at 0.4 µM (CYP1A2) was 31%. For the same compound, the inhibition at 0.4 µM (CYP2D6) was 55%.
In the case of COC(=O)[C@@H](C)[C@H](c1ccc(Nc2ccc3ccccc3c2)cc1)n1ccnc1 (relative stereo), the IC50 (Cytochrome P450 26A1) is reported as 0.14 µM.
Compound COC(=O)C(C)(C)C(c1ccc(Nc2ccc3ccccc3c2)cc1)n1ccnc1 (stereo not drawn) has an inhibition at 0.4 µM (CYP2C19) of 11%, an IC50 (Cytochrome P450 1A2) of 1.2 µM and an inhibition at 0.4 µM (CYP3A4) of 60%. The IC50 (Cytochrome P450 26A1) was 0.003 µM, the inhibition at 0.4 µM (CYP2C9) was 41% and the “fold change (FC)” value (SH-SY5Y [1]) was 5.8. The Activity (Salmonella typhimurium [2]) was “Non-toxic”, the half-life [3] was 5 h and the inhibition at 0.4 µM (CYP1A2) was 21%. For the same compound, the IC50 (Cytochrome P450 2C9) was 1.5 µM, the inhibition at 0.4 µM (CYP2D6) was 25% and the IC50 (Cytochrome P450 2D6) was 0.6 µM. The Activity (Salmonella typhimurium [4]) was “Non-toxic”.
With COC(=O)C(C)(C)C(c1ccc(Nc2ccc3cc(O)ccc3c2)cc1)n1ccnc1 (stereo not drawn) the IC50 (Cytochrome P450 26A1) was 0.003 µM and the Activity (SH-SY5Y [1]) was “Active”.
In the case of CCOc1ccc2ccccc2c1Nc1ccc(C(n2ccnc2)C(C)(C)C(=O)OC)cc1 (stereo not drawn), the IC50 (Cytochrome P450 26A1) is reported as 0.125 µM.
With COC(=O)C(C)(C)C(c1ccc(Nc2ccccc2)cc1)n1ccnc1 (stereo not drawn) the IC50 (Cytochrome P450 26A1) was 0.01 µM and the Activity (SH-SY5Y [1]) was “Active”.
COC(=O)C(C)(C)C(c1ccc(Nc2cccc3ccccc23)cc1)n1ccnc1 (stereo not drawn) gave an inhibition at 0.4 µM (CYP2C19) of 49%, an inhibition at 0.4 µM (CYP3A4) of 75% and an IC50 (Cytochrome P450 26A1) of 0.006 µM. The inhibition at 0.4 µM (CYP2C9) was 48%, the Activity (SH-SY5Y [1]) was “Active” and the inhibition at 0.4 µM (CYP1A2) was 15%. The inhibition at 0.4 µM (CYP2D6) was 53%.
In the case of COC(=O)C(C)(C)C(c1ccc(Nc2ccc(-c3ccccc3)cc2)cc1)n1ccnc1 (stereo not drawn), the IC50 (Cytochrome P450 26A1) is reported as 0.25 µM.
COC(=O)C(C)(C)C(c1ccc(Oc2ccc3ccccc3c2)cc1)n1ccnc1 (stereo not drawn) gave an IC50 (Cytochrome P450 26A1) greater than 1 µM.
For COC(=O)C(C)(C)C(c1ccc(Nc2nc3ccccc3s2)cc1)n1ccnc1 (stereo not drawn), the inhibition at 0.4 µM (CYP2C19) was 91%, the inhibition at 0.4 µM (CYP3A4) was 46% and the IC50 (Cytochrome P450 26A1) was 0.1 µM. It also gave an inhibition at 0.4 µM (CYP2C9) of 87%, an inhibition at 0.4 µM (CYP1A2) of 38% and an inhibition at 0.4 µM (CYP2D6) of 11%.
With COC(=O)[C@@H](C)[C@H](c1ccc(Nc2ccccc2)cc1)n1ccnc1 (relative stereo) the IC50 (Cytochrome P450 26A1) was 0.04 µM and the Activity (SH-SY5Y [1]) was “Active”.
With COC(=O)C(C)(C)C(c1ccc(Cc2ccc3ccccc3c2)cc1)n1ccnc1 (stereo not drawn) the IC50 (Cytochrome P450 26A1) was greater than 1 µM.
For Clc1cccc(C(c2ccc3[nH]cnc3c2)n2ccnc2)c1 (stereo not drawn) [LIAROZOLE], the “fold change (FC)” value (SH-SY5Y [1]) was 2.3 and the Activity (SH-SY5Y [5]) was “inactive”.
In the case of C[C@H]([C@@H](c1ccc(Nc2nc3ccccc3s2)cc1)n1ccnc1)N(C)C, the IC50 (Cytochrome P450 1A2) is reported as 8.3 µM, the IC50 (Cytochrome P450 26A1) is reported as 0.01 µM and the “fold change (FC)” value (SH-SY5Y [1]) is reported as 4.7. The IC50 (Cytochrome P450 2C9) was 5.9 µM, the IC50 (Cytochrome P450 2D6) was 3.9 µM and the Activity (SH-SY5Y [5]) was “inactive”.
Work on COC(=O)[C@H](C)[C@H](c1ccc(Nc2ccccc2)cc1)n1ccnc1 (relative stereo) yielded an IC50 (Cytochrome P450 26A1) of 0.026 µM.
In the case of COC(=O)C(C)(C)C(c1ccc(Nc2ccc3c(c2)OCO3)cc1)n1ccnc1 (stereo not drawn), the IC50 (Cytochrome P450 26A1) is reported as 0.008 µM and the Activity (SH-SY5Y [1]) is reported as “Active”.
With COC(=O)[C@H](C)[C@H](c1ccc(Nc2ccc3ccccc3c2)cc1)n1ccnc1 (relative stereo) the IC50 (Cytochrome P450 26A1) was 0.05 µM and the Activity (SH-SY5Y [1]) was “Active”.
